Source: ChEMBL document CHEMBL4425094, “Novel Benzo[a]quinolizidine Analogs Induce Cancer Cell Death through Paraptosis and Apoptosis” (J Med Chem, 2016)
Active and inactive are the calls of the source. The calls are words filed in the database; no cut-off is given here.

Tests used:
PC-3 [1] = test: Induction of apoptosis in human PC3 cells assessed as early apoptotic cells at 1 uM after 24 hrs by Annexin V-FITC/propidium iodide based flow cytometric analysis (reference value: 2.3 %); assay type: functional
In short: (§1)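 PC3 cells exposed to 0.5, 1 or 2 μM for 24 h, then stained with Annexin V-FITC and PI and analyzed by FACSCalibur flow cytometry. Populations assigned as necrotic (Annexin V−/PI+), late apoptotic (double positive), normal (Annexin V−/PI−) and early apoptotic (Annexin V+/PI−). DMSO vehicle control.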

PC-3 [2] = test: Induction of apoptosis in human PC3 cells after 24 hrs by Annexin V-FITC/propidium iodide based flow cytometric analysis; assay type: functional, cell-based; in short: as §1
K562 = test: Cytotoxicity against human K562 cells assessed as cell growth inhibition after 24 hrs by MTT assay; assay type: functional, cell-based; conditions: K562, 24 h
In short: (§2)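 Cells seeded 24 h in RPMI 1640 + 10% FBS. RWPE-1 was kept in K-SFM with bovine pituitary extract and EGF. Cells then exposed to compounds for 24 h at 37 °C, 5% CO2, with DMSO vehicle and docetaxel as positive control. MTT added for 4 h, absorbance read at 570 nm. Triplicate runs, IC50 reported as mean of three experiments.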

PC-3 [3] = test: Induction of autophagy in human PC3 cells transfected with mRFP-GFP-LC3 assessed as pervacuolar distribution of LC3 at 1 uM after 8 hrs by fluorescence microscopic analysis; assay type: functional, cell-based
In short: (§3)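 PC3 cells transfected with an mRFP-GFP-LC3 reporter plasmid, then treated 8 h with 1 μM test agent or 0.5 μM rapamycin (autophagy inducer). Imaged by confocal fluorescence microscopy: yellow puncta (overlapping red/green) scored as autophagosomes, red-only puncta as autolysosomes, since GFP is quenched in acidic lysosomes.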

PC-3 [4] = test: Induction of apoptosis in human in human PC3 cells assessed as reduction in cell viability in presence of caspase inhibitor by MTT assay
PC-3 [5] = test: Induction of autophagy in human PC3 cells assessed as upregulation of LC3 expression after 24 hrs by Western blot analysis; assay type: functional, cell-based
In short: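 PC3 cells in RPMI 1640 with 10% FBS, treated at 50−70% confluence for a time course up to 24 h; DMSO vehicle control. Lysed in RIPA buffer; 40 μg protein run on SDS-PAGE, transferred to nitrocellulose, primary antibody overnight at 4 °C, HRP secondary 45 min, ECL detection. GAPDH or β-actin loading control.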

PC-3 [6] = test: Induction of fusion of autophagosomes with lysosomes in human PC3 cells transfected with mRFP-GFP-LC3 at 1 uM after 8 hrs by fluorescence microscopic analysis; assay type: functional, cell-based; in short: as §3
[7] = Toxicity in athymic Balb/c mouse assessed as induction of mortality at 15 mg/kg, ip administered every 2 days for 18 days; assay type: organism-based; conditions: in vivo
In short: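 Male athymic BALB/c-nu mice, 6 weeks old, bearing subcutaneous PC3M-luc-C6 xenografts (5 × 10^6 cells, right anterior flank) were grouped (n = 5) once tumours reached about 0.1 cm3. They received a 15 mg/kg suspension intraperitoneally every 2 days for 18 days, alongside placebo and docetaxel (15 mg/kg) groups. Body weight and deaths were recorded.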

PC-3 [8] = test: Induction of apoptosis in human PC3 cells assessed as necrotic cells at 1 uM after 24 hrs by Annexin V-FITC/propidium iodide based flow cytometric analysis (reference value: 1.1 %); assay type: functional; in short: as §1
PC-3 [9] = test: Induction of endoplasmic reticulum derived cytoplasmic vacuole formation in human PC3 cells after 4 to 8 hrs by ER-tracker staining based fluorescence microscopy; assay type: functional, cell-based
In short: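 PC3 cells incubated with vehicle or agent for 0, 4 or 8 h. They were then stained at 37 °C for 15 min with ER-Tracker (1:3000) plus 10 μg/mL Hoechst 33342, washed with PBS and imaged by fluorescence/confocal microscopy.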

PC-3 [10] = test: Cytotoxicity against human PC3 cells assessed as cell growth inhibition after 24 hrs by MTT assay; assay type: functional, cell-based; conditions: PC-3, 24 h; in short: as §2
PC-3 [11] = test: Induction of cell cycle arrest in human PC3 cells assessed as accumulation in S phase at 0.5 uM after 24 hrs by […]propidium iodide based flow cytometric analysis (reference value: 21 to 31.6 %); assay type: functional
PC-3 [12] = test: Induction of autophagy in human PC3 cells transfected with LC3-targeting siRNA assessed as vacuole formation at 1 uM after 24 hrs by phase-contrast microscopic analysis; assay type: functional, cell-based
In short: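 PC3 cells plated at 20−30% confluency, then transfected 24 h later with 50 nM LC3-targeting or scrambled siRNA by lipofection. After 48 h they were exposed to 1 μM agent for a further 24 h, followed by phase-contrast imaging and Western blotting.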

RWPE-1 = test: Cytotoxicity against human RWPE1 cells assessed as cell growth inhibition after 24 hrs by MTT assay; assay type: cell-based; conditions: RWPE-1, 24 h; in short: as §2
PC-3 [13] = test: Induction of apoptosis in human PC3 cells assessed as late apoptotic cells at 2 uM after 24 hrs by Annexin V-FITC/propidium iodide based flow cytometric analysis (reference value: 1.1 %); assay type: functional; in short: as §1
PC-3 [14] = test: Induction of cytoplasmic vacuolation in human PC3 cells assessed as increase in size and number of vacuoles at 1 uM by phase-contrast microscopic analysis; assay type: functional, cell-based; conditions: TDE = time-dependent effect
In short: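 PC3 cells in RPMI 1640 with 10% FBS at 37 °C, 5% CO2, treated with 1 μM agent for 0−24 h; DMSO vehicle control. Vacuole appearance, size and number followed over time by phase-contrast microscopy at constant magnification.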

Cc1cc(C)cc(COc2cc3c(cc2OCc2cc(C)cc(C)c2)[C@@H]2C[C@H](O)C[C@@H](C)N2CC3)c1 (racemic)
Activity (PC-3 [1]): 5.9%
Activity (PC-3 [2]): Dose-dependent effect
IC50 (K562): 1440 nM
Activity (PC-3 [3]): Active
Activity (PC-3 [4]): inactive
Activity (PC-3 [5]): Active
Activity (PC-3 [6]): inactive
Activity [7]: Non-Toxic
Activity (PC-3 [8]): 1.6%
Activity (PC-3 [9]): Active
IC50 (PC-3 [10]): 660 nM
Activity (PC-3 [11]): 16.1 - 21.3%
Activity (PC-3 [12]): inactive
IC50 (RWPE-1): 5060 nM
Activity (PC-3 [13]): 36.4%
Activity (PC-3 [14]): Tde
